Screens from PubChem.
Most compounds without a hit are left out; they make up all but 2.1% or so of the library.
EBV LMP1 NFkB – Epstein-Barr LMP1 NF-kappaB reporter inhibition | LMP1-induced NF-kappaB luciferase reporter cells, luminescence | inhibition, % at 12.5 µM | 350,000 compounds, 0.69% hits | AID 504558; in the data active = inhibition above about 41%;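 note: 0% = neutral control wells and 100% = reference inhibitor control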
Shn3 inh set2 – Schnurri-3 reporter inhibition in Clone20 osteoblasts; Clone20 osteoblast Shn3 3'UTR firefly luciferase, 24 h; inhibition, % at 12.5 µM; 360,000 compounds, 0.52% hits; AID 588674;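 active = mean inhibition of at least 75% with every replicate also reaching 75%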;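 note: 0% = median of neutral control wells and 100% = pilot-screen positive control compound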
EWS-Fli block – EWS/Fli transcriptional activity inhibition. inhibition, % at 12.6 µM. A673 NR0B1-luciferase reporter, viability-normalised. 350,000 compounds, 0.67% hits;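 active = mean inhibition of at least 50% after viability correction, with every replicate also passing that limit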;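 note: firefly luciferase signal divided by Alamar Blue viability fluorescence both relative to DMSO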
PAX8 inh HTS – PAX8 transcriptional activity inhibition; RMG-I TPO-luciferase reporter, SteadyGlo, 24 h; inhibition, % at 12.6 µM; 360,000 compounds, 1.2% hits; AID 652154;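 active = mean replicate inhibition at least 60% with every replicate also reaching 60%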;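 note: luciferase light reporting Pax8 driven TPO promoter activity; plate controls were median of neutral control wells for no effect and mitoxantrone controls for full effect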
FN deposition inh – fibronectin deposition inhibition; AH1F fibroblasts, Alexa488-fibronectin deposition fluorescence, overnight; inhibition, % at 12.6 µM; 350,000 compounds, 0.086% hits; AID 743247;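 active = mean inhibition across replicates of 30% or more, regardless of how many single replicates reach that level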;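 note: positive control wells lacked labelled fibronectin entirely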
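Assay system: AH1F fibroblasts / Quantity: 10000 cells per well / Medium: DMEM plus 2% serum, read in PBS / Reagent: labelled fibronectin 24 nM / Dosing: single dose, pinned / Times: 1 h cell attachment, overnight exposure to compound and label / Signal: fluorescence, ex 485 nm, em 525 nm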
aSyn 5UTR inh – MLPCN primary screen, SNCA 5' untranslated region | alpha-synuclein 5'UTR reporter, inhibitor activity | inhibition, % (tested at 7.5 µM) | 300,000 compounds, 0.82% hits | AID 1813; in the data active = inhibition above about 60%;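 note: H4 neuroglioblastoma cells stably carrying SNCA 5'UTR luciferase fusion; 0% = DMSO wells and 100% = positive control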
The depositor's hits bear a star; . = not tested or not shown; ! = not confirmed by another sample.

SMILES	EBV LMP1 NFkB	Shn3 inh set2	EWS-Fli block	PAX8 inh HTS	FN deposition inh	aSyn 5UTR inh
C[C@H](CO)N1C[C@H](C)[C@H](CN(C)Cc2ccc(Cl)c(Cl)c2)Oc2ccc(NC(=O)CCCN(C)C)cc2C1=O	.	.	70.2*	-9.2	3.3	.
Cc1cc2cc3c(cc2nc1SCC(=O)N1CCCC1)OCCO3	-12.1	-13.1	-0.5	-7.2	10.6	2.0
C[C@@H]1CCCCO[C@H](CN(C)C(=O)Cc2ccccc2)[C@@H](C)CN([C@@H](C)CO)C(=O)c2cc(NC(=O)Nc3ccc(C(F)(F)F)cc3)ccc2O1	.	.	-6.8	78.6*	.	.
Cc1ccc(C(=O)Nc2ccc(CC(=O)O)cc2)o1	-4.3	-2.7	.	.	-6.0	3.0
COc1cc(/C=N/Nc2nc(Nc3ccc(C)cc3)nc(-n3nc(C)cc3C)n2)cc(OC)c1OC	24.2	70.7	.	89.5*	-4.4	15.4
COc1ccc(CCNC(C(=O)Nc2cc(C)cc(C)c2)c2ccccc2)cc1 (stereo unspecified)	0.3	72.7	9.2	44.1	.	21.8
O=C(C[C@@H]1C[C@@H]2c3cc(NC(=O)Nc4ccc(C(F)(F)F)cc4)ccc3O[C@@H]2[C@@H](CO)O1)NCc1cc(F)ccc1F	.	.	-1.8	24.8	.	.
COC(=O)c1cnc(Oc2ccc(NC(=O)NC(=O)c3c(F)cccc3Cl)cc2)cc1C(F)(F)F	1.2	24.8	51.1*	31.3	-4.0	-10.6
CCC(=O)N1C[C@@H](C)[C@H](OC)CN(C)C(=O)c2ccc(NC(=O)C3CCOCC3)cc2OC[C@H]1C	.	.	-2.1	-11.3	-1.8	.
O=Cc1cc(CCC(=O)O)ccc1O	53.3*	2.2	3.8	-3.8	4.4	-0.7
O=C(Nc1ccc(C(F)(F)F)cc1)N1C[C@@H]2N[C@H](C1)C2c1ccc(/C=C/c2ccccc2)cc1 (stereo partly specified)	.	.	5.8	90.4*!	3.7	.
COc1ccc(S(=O)(=O)N(C)C[C@H]2Oc3ccc(NC(=O)Nc4ccc(C(F)(F)F)cc4)cc3C(=O)N([C@H](C)CO)C[C@@H]2C)cc1	-5.2	57.5	1.1	93.5*	1.9	.
COC(=O)c1nn(-c2ccc3c(c2)CCN3C(C)=O)cc1O	55.2*	62.4	.	.	3.5	90.6*
Clc1cc2cccnc2c2ncccc12	25.3	84.9	7.9	51.7	5.8	.
COCCn1c(C)cc(C(=O)COC(=O)c2cc3c(s2)CCC3)c1C	-12.4	-67.3	.	-108.7	-5.2	-78.4
CO[C@H]1CC[C@@H]2CCOc3ccc(C#N)cc3C(=O)N(C)C[C@H](OC)[C@@H](C)C(=O)N(C)C[C@@H]1O2	.	.	-3.6	-5.3	-1.9	.
CN=c1scc(-c2ccccc2Br)n1/N=C/c1ccc[nH]1	.	.	.	.	.	64.0*
CC(=O)NC1C(O)OC(CO)C(O)C1O (stereo unspecified)	79.7*	97.1*	-1.1	-1.3	4.5	-3.0
CC1(C)CC(O)CC(C)(C)N1CC(O)COCc1ccccc1 (stereo unspecified)	13.3	11.8	4.6	-1.7	3.5	1.9
S=c1nc[nH]c2nc[nH]c12	-49.9	42.4	36.0	74.9*!	1.6	66.6*
O=C1NC[C@H](c2ccccc2)OC(=O)[C@H](Cc2ccc(F)cc2)C/C=C\C[C@H]1CC(=O)N(CCO)Cc1ccccc1	7.6	16.2	23.9	82.6*	10.5	.
O=C1c2ccccc2C(Nc2cccnc2)N1Cc1ccccc1Cl (stereo unspecified)	0.2	-8.5	4.2	-3.2	10.0	-7.1
O=C(c1cccc(F)c1)N1CCCCN2[C@H](C1)[C@@H](c1ccc(-c3ccc(F)cc3)cc1)[C@@H]2CO	.	.	-12.7	65.1*	.	.
CCOCCCNc1ncnc2c1[nH]c1ccccc12	28.5	79.2	.	.	.	-19.9
C/C=C/c1ccc([C@@H]2[C@H](CO)N3C(=O)CN(C(=O)Nc4ccccc4F)C[C@@H]23)cc1	.	.	-2.1	7.8	.	.
CC(=O)N(C)C[C@@H]1Oc2ccc(NS(C)(=O)=O)cc2CC(=O)N(C)C[C@H]1C	.	.	.	.	-12.3	.
C/C(Cl)=C\Cn1c(NCCc2ccccc2)nc2c1c(=O)n(C)c(=O)n2C	31.1	88.2*	15.1	.	.	26.9
CCCNC(=O)N1C[C@@H](C)[C@H](OC)CN(C)C(=O)c2cc(NS(C)(=O)=O)ccc2OC[C@@H]1C	.	.	3.6	0.4	-8.2	.
C/C=C/c1ccc2c(c1)O[C@H](CN(C)C(=O)NCCC)[C@@H](C)CN([C@@H](C)CO)S2(=O)=O	.	.	-3.7	-22.3	.	.
